Measurements reported in ChEMBL document CHEMBL4513216, “Probing the Open Global Health Chemical Diversity Library for Multistage-Active Starting Points for Next-Generation Antimalarials” (ACS Infect Dis, 2020).

Assay: Toxicity liver stage against HepG2, at 10uM
Format: cell-based
Set-up: test concentration 10 uM, cell line HepG2-A16-CD81EGFP
Settings: human, HepG2-A16-CD81EGFP cells; read-out: INHIBITION
Method in brief: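 Uninfected HepG2-A16-CD81EGFP cells, 3 × 10^3 per well, 1536-well, plated on prespotted compound at 10 μM final, parasite-free screening media added to match infected plates; puromycin 10 μM positive, DMSO 0.5% negative; run in parallel with 48 h PbLuc assay at 37 °C, 5% CO2; viability by CellTiter-Glo luminescence, normalized to controls.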

SMILES | cytotoxicity at 10 µM
CCS(=O)(=O)N1CCc2ccc(NC(=O)Nc3cccc(F)c3)cc21 | 38.4%
CC1=C(C#N)C(=O)N(C)C(=O)/C1=C\C1=Cc2ccccc2OC1 | -39.4%
Cc1nc(NC(=O)c2c(-n3cnnn3)sc3c2CCCC3)sc1C | 2.03%
Cc1cnc(NC(=O)c2csc(NC3CCCC3)n2)s1 | 45.8%
CCCc1cc(=O)[nH]c(-n2nc(C3CC3)cc2N)n1 | 31.3%
CC(C)c1cc(=O)[nH]c(-n2nc(C3CC3)cc2N)n1 | 33.9%
Cc1cs/c(=N/C(=O)c2csc(NCC(C)C)n2)[nH]1 | 22.9%
Cc1[nH]/c(=N\C(=O)c2csc(NCC(C)C)n2)sc1C | 47.4%
Cc1cc(CN2CCc3nc(N4CCOCC4)nc(O)c3CC2)c(C)s1 | 6.3%
CC(C)(C)n1nnnc1CN(Cc1ccccc1)Cc1ccccc1Cl | 8.56%
Cn1cncc1CN1CCCC1c1cncc(Oc2ccc(Cl)cc2)n1 (centres undefined) | 11%
COc1ccc(CN2CCOC(CCc3ccnc(N)c3)C2)cc1 (centres undefined) | 13.3%
CN(C)S(=O)(=O)N1CCCC(c2cccc(Cc3ccc(F)cc3)n2)C1 (centres undefined) | 38.9%
COC1CCN(c2ccc(NC(=O)C3CC3)cc2C(F)(F)F)CC1 | 39.5%
Cc1cnn(C2CN(c3ccccc3S(=O)(=O)C(F)(F)F)C2)c1 | 11.5%
Cc1cnn(CC(C)NCc2cc(=O)n3ccccc3n2)c1 (centres undefined) | -5.3%
Cc1c(Cl)cccc1OCC(=O)NC1(C#N)CCSC1 (centres undefined) | 37.8%
Cc1sc(NC(=O)CN2CCCC(c3ncc[nH]3)C2)c(C)c1C (centres undefined) | 28.1%
COCCN(CCOC)C(=O)c1cnn(C)c1C | -149%
CCN(CC(C)C#N)C(=O)CNc1ccc(C(N)=O)c(C)c1 (centres undefined) | 8.54%
COc1cc(C(=O)NS(=O)(=O)c2cc(Cl)sc2Cl)ccc1OC(F)F | -13.9%
CC(C)Oc1ccc(NCc2ccc([S+](C)[O-])cc2)c(F)c1 (centres undefined) | 22.4%

SMILES | cytotoxicity at 10 µM
COc1cc2c(nn1)CCN(Cc1nnc(Cc3ccccc3)o1)C2 | 4.25%
CCCn1nc2c(cc1=O)CN(c1ncnc3ccsc13)CC2 | 49.5%
Cc1ccc(N2CCCN(C(=O)c3cn(C)c4ccccc34)CC2)nn1 | -9.53%
N#Cc1c(Cl)nsc1NCc1cccnc1OCC(F)(F)F | 25.5%
Cc1ccsc1C(=O)Nc1ccc(N2CCC(O)CC2)c(C#N)c1 | 33.2%
CCc1nc(CNc2cc(Cl)ccc2OCC2CCCO2)no1 (centres undefined) | 8.84%
COc1ccccc1C1(CNc2nnc(C)c(C)c2C#N)CCCC1 | 34.4%
CN(Cc1noc(C(C)(C)C)n1)Cc1ccccc1N1CCCCC1 | -4.73%
NC(=O)c1ccc(N2CCCCC2)c(NC(=O)c2cc(F)ccc2F)c1 | 7.57%
O=C(C1CC1)N1CCC(Oc2ccccc2Cl)CC1 | 25.6%
Brc1ccc(-c2nnc(CN(Cc3cccs3)CC3CCCO3)o2)s1 (centres undefined) | 23.2%
CCn1nc2c(cc1=O)CN(c1ncnc3ccsc13)CC2 | 49.6%
CC(C)n1nc2c(cc1=O)CN(c1ncnc3ccccc13)CC2 | 52.2%
Cc1cn2c(n1)C(CNCC1=Cc3ccccc3OC1)CCC2 (centres undefined) | 27.7%
Cc1nc(C)c(C(=O)NCc2nc3cccc(C)c3n2C)o1 | 40.1%
Cc1ccc(-c2nc(CSCCC(=O)NC(N)=O)co2)c(C)c1 | -6.4%
Cc1cc(C2CCCN(CCc3ccc4c(c3)CCO4)C2)n[nH]1 (centres undefined) | -7.66%
CNC(=O)c1cccnc1N1CCC(Oc2ccc(F)cc2)CC1 | 3.41%
Cc1cc(CNc2ccnn2CC(C)C)ccc1-n1cncn1 | 24%
O=C(c1ccc(Br)o1)N1CCN(Cc2ccc(OC(F)(F)F)cc2)CC1 | 21.7%
COc1cc(N2CCC3(CC2)CN(CCO)c2ccccc23)ncn1 | 19.7%
Cn1cc(CN2CCc3ccc(=O)n(CC4CC4)c3CC2)cn1 | 3.24%

SMILES | cytotoxicity at 10 µM
COC[C@@]12CCO[C@@H]1CCN(C(=O)C1CC(F)(F)C1)C2 | -97.4%
Cc1ccc(C(=O)N2CCc3c(COCC4CC4)cncc3C2)o1 | -74.2%
CCCn1cc(-c2ccnc(NC3CCc4ccccc4C3)n2)c(C)n1 (centres undefined) | 81.3%
OCC1(Cc2ccccc2F)CCCN(c2ccc3ccccc3n2)C1 (centres undefined) | 22.7%
Cc1cnc(C)c(Oc2ccc(Cl)c(CN3CCCC3)c2Cl)n1 | 2.61%
Cc1nnc(CN2C[C@H](NC(=O)C3CCOCC3)[C@@H](C(C)C)C2)s1 | -3.41%
CN1CCN(CCc2ncnn2-c2ccc3c(c2)OCO3)CC1 | -0.00326%
CNc1nc(C)cc(NCc2cc(C)cc3c(C)c(C)[nH]c23)n1 | -30.2%
CCS(=O)(=O)NCc1cccnc1N1CCCC(O)C1 (centres undefined) | 1.91%
Cc1nc(N)ncc1C(=O)N1CCCC(CCc2ccc(F)cc2)C1 (centres undefined) | -8.3%
Cc1ncnc(N2CCCN(c3nc4ccccc4s3)CC2)c1C | 55.5%
Fc1ccc(N2CCCN(c3ccc(Cn4ccnc4)cn3)CC2)cc1 | 26.2%
CN(C)CC1(O)CCCN(C(=O)Cn2ccc3ccccc32)CC1 (centres undefined) | -1.96%
O=C(O)CSc1nnc(-c2cn[nH]c2)n1-c1ccccc1C(F)(F)F | 1.2%
CCc1cnc(N)nc1NC(C)c1ccc(C)c(C)c1 (centres undefined) | 21.3%
COc1ccc(CN(CC2CCCO2)c2nc3c(s2)c(C)nn3C)cc1 (centres undefined) | 11.4%
Cc1nc2c(c(NCC(O)C(F)(F)F)n1)CCNCC2 (centres undefined) | 5.37%
Cn1ncnc1-c1ccnc(NCCCc2ccncc2)n1 | -1.41%
COc1cc(Oc2ncccc2C(F)(F)F)ccc1CN1CCCC1 | 38.8%
OC1CCN(c2ccnc(NCCc3ccccc3Cl)n2)C1 (centres undefined) | 39.3%
Cc1cc2c(N3CCC(N(C)Cc4nccs4)CC3)ncnc2s1 | 45%
COc1cccc(C2CCN(c3ccc4cc[nH]c4n3)C2)c1OC (centres undefined) | 50.2%

SMILES | cytotoxicity at 10 µM
CN1CC2(CCN(C(=O)c3ccc4c(=O)n(C)cnc4c3)C2)OC1=O (centres undefined) | 2.41%
Cc1c(CN2CCCC(C(=O)c3ccc(C(C)(C)C)cc3)C2)cnn1C (centres undefined) | 10.4%
NCC1Cc2cccc(-c3nccc(N4CCC(O)CC4)n3)c2O1 (centres undefined) | -14.9%
N[C@@H]1c2ccccc2C2(CCN(c3cccc(C(F)(F)F)n3)CC2)[C@H]1O | 0.243%
Cc1noc(-c2ccnc(Oc3ccc(CN4CCCC4)cc3F)c2)n1 | 15.7%
Cc1ccc(CN2CCN(C(=O)c3ccc(Br)o3)CC2)cc1 | 1.16%
Cc1sc2nc(CCN)nc(N3CC(N4CCCCC4)C3)c2c1C | -21.9%
CCC(NC(=O)C1CCN(S(C)(=O)=O)CC1)c1ccc(C)cc1C (centres undefined) | -10.6%
O=C1CC(c2ccc3c(c2)OCO3)c2cnn(C3CCCC3)c2N1 (centres undefined) | 24.3%
CCCn1cc(S(=O)(=O)N[C@H]2CN(CCO)C[C@@H]2C2CC2)cn1 | -11.3%
NC(=O)CCn1cc(CNCCCc2ccccc2O)c2ccccc21 | 8.92%
OCC1CCCCN1c1ccc(-c2nc(-c3ccccc3F)no2)cn1 (centres undefined) | 51.2%
Cc1cc(SCC(=O)O)nc2nn(CC(F)F)c(C)c12 | 45.5%
Cc1cccc(-c2noc(CN3CC(n4cc(C)cn4)C3)n2)c1 | -8.8%
Cc1noc(NC(=O)c2ccc(OC(F)(F)F)cc2)n1 | 33.5%
Cc1noc(NC(=O)c2ccc(Br)cc2)n1 | 32.9%
CC(C)Cc1ccc(S(=O)(=O)Nc2ccc(=O)n(C)c2)cc1 | 46.3%
c1cnc(-c2nc(CN3CCOC(Cn4cncn4)C3)cs2)nc1 (centres undefined) | -15.2%
Cc1nc2cc(C3CCN(Cc4cccc(F)c4F)C3)nn2c(O)c1C (centres undefined) | 0.333%
Cc1ccc(CN(Cc2ncc[nH]2)C2CC(C)(C)NC(C)(C)C2)o1 | -15.2%
Cc1ccc(N(CC(=O)c2ccc(Br)cc2)C2=NCCCCC2)cc1 | 36.5%
Cc1ccc(CN(CCCn2ccnc2)Cc2c(F)cccc2F)s1 | 2.76%

SMILES | cytotoxicity at 10 µM
COc1ccc(F)c(CN(CCCn2ccnc2)Cc2ccc(C)s2)c1 | -7.14%
COc1ccc(C)cc1CN1CCC(c2cc3ncccc3cn2)CC1 | 20.5%
CN1CCC2(COCCN(Cc3cccc(C#N)c3)C2)C1 (centres undefined) | 0.0422%
COCCNC(=O)C1CN(Cc2ccncc2)Cc2ccnn2C1 (centres undefined) | -83%
Clc1ccc(-c2ccc(C3CNCCO3)nc2)cc1 (centres undefined) | -5.86%
Cn1ccnc1CN1CCC2(CC1)CN(c1ccccn1)CCO2 | -0.335%
CN(C)C[C@]12COC[C@H]1CN(Cc1ccccn1)C2 | 5.89%
O=C([C@H]1C[C@H]2OCC[C@H]2N(Cc2ccoc2)C1)N1CCCCO1 | -73.2%
COc1ccc(CN2CCO[C@H]3[C@H](OCc4ccncc4)CC[C@@H]32)cc1 | -30.9%
CCS(=O)(=O)N1CCc2c(CN3CCOCC3)cncc2C1 | 4.35%
COc1cc(N2CCC3(CCN(Cc4nccs4)CC3)C2)ncn1 | -36%
Cc1ccc(CN2CC[C@@H]3[C@@H]2CCN3C(=O)Cc2cccs2)o1 | -119%
Cc1nc(CN2CCN3C[C@H](Oc4cncnc4)C[C@H]3C2)cs1 | -81.4%
Fc1cccc(N2CCCC3(CN(Cc4nccs4)CCO3)C2)c1 (centres undefined) | -58.2%
COc1cc(N2CCC3(CCN(Cc4csc(C)n4)C3=O)C2)ncn1 (centres undefined) | -104%
Cc1noc(C)c1CN1CCC[C@]2(C[C@@H](Oc3ccccn3)CO2)C1 | -67.1%
Cc1cc(CN2C[C@@H]3CN(C(=O)c4cccn4C)CCO[C@@H]3C2)no1 | -148%
Cc1nc([C@H]2C[C@@H]3CCN(Cc4scnc4C)C[C@H]3O2)no1 | -129%
O=C1CC(c2ccncc2)C2(CCN(CCc3ccccc3)CC2)N1 (centres undefined) | -1.58%
Cc1cnc(N2CCc3c(CNc4ccnc(C)n4)cncc3C2)nc1 | -39.1%
FC1(F)CCN(Cc2ccncc2)CC12CCN(c1cccnc1)C2 (centres undefined) | -94.8%
